Data set [1] is filed under the species Oryctolagus cuniculus. The data set is described as follows: Binding affinity to eIF4A1/2 in rabbit reticulocyte lysate assessed as cap-dependent translation at 500 nM after 1.5 hrs by dual luciferase reporter gene assay relative to control. Summed up:
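Rabbit reticulocyte lysate translating the cap-dependent/HCV IRES dual-luciferase mRNA, with compound at 500 nM in DMSO (5% v/v final), 30 °C for 1.5 h. Cap-dependent luciferase expressed as % translation relative to DMSO control.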

Data set [2] is filed under the species Oryctolagus cuniculus. The experiment in a line: Inhibition of cap-independent HCV-IRES-induced translation in rabbit reticulocyte lysate at 500 nM after 1.5 hrs by luciferase reporter gene assay. The class given is functional. The gist of the method: (§1)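 Capped bicistronic reporter mRNA: cap-dependent firefly luciferase first cistron, HCV IRES-driven Renilla second cistron. Transcribed in vitro with SP6 from the BamHI-linearised plasmid. 200 ng RNA translated in rabbit reticulocyte lysate with 70 mM KCl, 2 mM DTT, RNasin and compound in DMSO (5% v/v final), 30 °C for 1.5 h. Dual luciferase readout. Duplicates, 4 independent assays, mean IC50 by curve fit.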
For orientation: In a reporter assay the amount or activity of a reporter protein is the signal.

Data set [3] in a line: Binding affinity to eIF4A1/2 in rabbit reticulocyte lysate assessed as inhibition of cap-dependent translation after 1.5 hrs by dual luciferase reporter gene assay. Also on record: species or system Oryctolagus cuniculus. The gist of the method: as §1
The nature of data set [4]: Antiproliferative activity against human Jurkat T cells after 72 hrs by MTT assay. The class given is functional, cell-based. Summed up:
(§2)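 HeLa and SK-MEL2 grown in DMEM, Jurkat in RPMI 1640, each with 10% FBS and penicillin-streptomycin, at 37 °C and 5% CO2. Adherent cells seeded at 2000/well and left to recover overnight; Jurkat seeded at 5000/well with no recovery. Compound added in DMSO (0.1% final), then 72 h incubation and MTT readout.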
A general note: Formazan colour is commonly taken as a measure of viable cells.

The test system of data set [5] is SK-MEL-2. The experiment in a line: Antiproliferative activity against human SK-MEL-2 cells after 72 hrs by MTT assay in presence of 10% FBS. The class given is functional, cell-based. Particulars: SK-MEL-2, 72 h. The gist of the method: as §2
For data set [6], the system named is HeLa. The data set is described as follows: Antiproliferative activity against human HeLa cells after 72 hrs by MTT assay. Format: functional, cell-based. Summed up:
as §2

A short description of data set [7]: Half life in RPMI media at 10 uM by HPLC analysis. The class given is physicochemical. The gist of the method:
(§3)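 Compound added from DMSO stock to pre-heated RPMI 1640 (1.8 mL) plus 0.2 mL human AB male serum or FBS, or to 2 mL RPMI alone, at final 1 or 10 μM. Samples analysed by HPLC at pH 9.5 (formic acid/ammonia in acetonitrile/water), with conversion taken from the substrate/internal standard peak ratio. Run in triplicate; half-lives ± SD.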

Data set [8] can be described thus: Half life in RPMI media at 10 uM by HPLC analysis in presence of fetal bovine serum. The class given is ADME. The following applies: cattle. Summed up: as §3
Data set [9] is described as follows: Half life in RPMI media at 10 uM by HPLC analysis in presence of human blood serum. The class given is ADME. The gist of the method:
as §3

Data set [10] is described as follows: Selectivity ratio of IC50 for MEF to IC50 for human Jurkat T cells. Format: cell-based. The following applies: mouse (MEF) and human (Jurkat T cells), read-out: Ratio IC50.
The nature of data set [11]: Selectivity ratio of IC50 for MEF to IC50 for human SK-MEL-2 cells. The class given is cell-based. Particulars: mouse (MEF) and human (SK-MEL-2 cells), MEF and SK-MEL-2 cells; read-out: Ratio IC50.
Data set [12] concerns MEF. The experiment in a line: Antiproliferative activity against MEF after 72 hrs by MTT assay. The class given is cell-based. The following applies: Mus musculus.
A short description of data set [13]: Selectivity ratio of IC50 for MEF to IC50 for human HeLa cells. Format: cell-based. Particulars: mouse (MEF) and human (HeLa cells), read-out: Ratio IC50.
In data set [14] the test system is SK-MEL-2. The experiment in a line: Antiproliferative activity against human SK-MEL-2 cells after 72 hrs by MTT assay in presence of 5% FBS. The class given is functional, cell-based. Particulars: SK-MEL-2, 72 h. The gist of the method:
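SK-MEL2 grown with reduced serum (5% FBS) to slow proliferation. Compounds added in DMSO (0.1% final), followed by a 72 h MTT proliferation assay.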

The nature of data set [15]: Dissociation constant, pKa of the compound. Format: physicochemical.
Data set [16] concerns Jurkat. The data set is described as follows: Antiproliferative activity against human Jurkat T cells up to 10^4 nM after 72 hrs by MTT assay. The class given is functional, cell-based. The gist of the method: as §2
The test system of data set [17] is SK-MEL-2. The data set is described as follows: Selectivity ratio of IC50 for human SK-MEL-2 cells in presence of 10% FBS to IC50 for human SK-MEL-2 cells in presence of 5% FBS. Format: functional.
Data set [18] relates to SK-MEL-2. The experiment in a line: Selectivity ratio of IC50 for human SK-MEL-2 cells in presence of 5% FBS to IC50 for human SK-MEL-2 cells in presence of 10% FBS. Format: functional.

Activity calls are given as the source filed them. The rule behind the calls is not given here.

Consider `CC(/C=C/C(C)=C/[C@@H]1Cc2nc(cs2)CCCCC(=O)O[C@@H](C)C/C(C)=C/C=C/C(=O)O1)=C\CN(C)C`, for which, in [1], the Activity was 80%. The inhibition result in [2] was “inactive”. For the same molecule, the IC50 – broadly, the concentration that inhibits the measured activity by half – is more than 500 nM in data set [3], more than 10000 nM in data set [4], 950 nM in data set [5] and 860 nM in [6].
With `CC(/C=C/C(C)=C/[C@@H]1Cc2nc(cs2)CCCCC(=O)O[C@@H](C)C/C(C)=C/C=C\C(=O)O1)=C\CN1CCOCC1`, the t1/2 in data set [7] came out at 0.89 h; in [8] it was 9.23 h; in [9], 17.8 h. The selectivity ratio in data set [10], in data set [11] and in data set [13] was 5 in each case. Besides, the IC50 in data set [12] was more than 2000 nM; in data set [14], 157 nM; in data set [3], 72.2 nM; in [5], 320 nM; in data set [6] it was 430 nM. Moreover, the pKa (as a rule, the pH at which an ionisable group is half protonated) in [15] was 8.36. Moreover, the inhibition result in [2] is “inactive”. Further, the result in [16] was inactive. In addition, in [17], the “Ratio IC50” value was 2.
In the case of `CC(/C=C/C(C)=C/[C@@H]1Cc2nc(cs2)CCCCC(=O)O[C@@H](C)C/C(C)=C/C=C\C(=O)O1)=C\CN1CCCC1`, the figures for the t1/2 in data set [7], in data set [8] and in data set [9] were 3.87 h, 14.8 h and 11.7 h, respectively. In addition, the selectivity ratio in data set [10], in data set [11] and in [13] was 4 throughout. The IC50 is more than 100 nM in data set [12]; 154 nM in data set [14]; 54.8 nM in [3]; 25 nM in [4]; 27 nM in data set [5]; 23 nM in data set [6]. In data set [15], this molecule displayed a pKa of 11. The “Ratio IC50” value in data set [18] turned out to be 6. For the same molecule, the inhibition result in [2] is “inactive”.

The record behind these values is ChEMBL document CHEMBL3124904, “Second-generation derivatives of the eukaryotic translation initiation inhibitor pateamine A targeting eIF4A as potential anticancer agents” (Bioorg Med Chem, 2014).
